Measured values of several laboratories.
Effect on: cell growth or viability

| Structure (SMILES) | cell line | assay | setting | IC50 |
| --- | --- | --- | --- | --- |
| CCN(CC)CCNC(=O)c1c(C)[nH]c(/C=C2\C(=O)Nc3ccc(F)cc32)c1C | Swiss-3T3 |  | 72 h | 4.43 µM |
| CCN(CC)C(=O)c1ncn2c(=O)n(C)nnc12 | U-118-MG | resazurin | 7 days | 80 µM |
| CCCCCC/N=C1\c2cc(C(N)=O)nc3c(N)c(Cl)c(N)c(c23)N1C | HCC44 |  |  | 1.1 µM |
| O=Cc1ccc(CO)o1 | RD | WST-1 | 48 h | 60.6 µM |
| COc1ccc(CCNC(=O)C(=O)Nc2ccc(Cl)cc2)cc1 | NCI-H2122 |  |  | < 0.1 µM |
| CC(C)c1cc(C(=O)N2Cc3ccccc3C2)c(O)c2nc[nH]c12 | UMUC3 | ATP luminescence | 72 h | 53 µM |
| Cc1cccc(-n2ncc(Br)c(Br)c2=O)c1 | NCI-H2122 | resazurin | 96 h | 1.26 µM |
| CN(C)C/C=C/C(=O)Nc1cc2c(Nc3ccc(F)c(Cl)c3)ncnc2cc1O[C@H]1CCOC1 | Caco-2 | MTT | 72 h | 3.1 µM |
| COc1ccc(/C=C/C(=O)/C=C/c2cn(-c3ccccc3)nc2-c2ccccc2)cc1O | LLC-PK1 | MTT | 72 h | 8.39 µM |
| COc1cc([C@@H]2c3cc4c(cc3[C@@H](O[C@@H]3O[C@@H]5CO[C@@H](C)O[C@H]5[C@H](O)[C@H]3O)[C@H]3COC(=O)[C@H]23)OCO4)cc(OC)c1O | Caco-2 | MTS | 72 h | 16.5 µM |
| Cc1[nH]c(/C=C2\C(=O)Nc3ccc(S(=O)(=O)N(C)c4cccc(Cl)c4)cc32)c(C)c1C(=O)N1CCN(C)CC1 | RD |  | 72 h | 2.11 µM |
| CCSC(=O)c1ncn2c(=O)n(C)nnc12 | U-118-MG | resazurin | 7 days | 165 µM |
| CC(C)C[C@H](NC(=O)[C@H](Cc1ccccc1)NC(=O)c1cnccn1)B(O)O | LoVo | ATP luminescence |  | 0.015 µM |
| COc1ccc(-c2nn(-c3ccc(S(C)(=O)=O)cc3)cc2/C=N/N=c2\[nH]c(-c3ccc(Br)cc3)cs2)cc1 | F180 | MTT | 48 h | 59.6 µM |
| COc1cc(Nc2nccc(-c3cnn4nc(OC)ccc34)n2)cc(C(F)(F)F)c1 | U-118-MG | ATP luminescence |  | 0.12 µM |
| O=C(Nc1ccc(CN2CCOCC2)c(C(F)(F)F)c1)c1ccc(C#Cc2cccc3cnccc23)cn1 | IMR-90 | MTT |  | > 180 µM |
| Cn1nnc2c(C(=O)N3CCCC3)ncn2c1=O | U-118-MG | resazurin | 7 days | 136 µM |

| Structure (SMILES) | cell line | assay | setting | IC50 |
| --- | --- | --- | --- | --- |
| CC(C)Cc1ccc(-c2nn(-c3ccc(S(C)(=O)=O)cc3)cc2/C=N\N=C2/NC(=O)CS2)cc1 | F180 | MTT | 48 h | 44.6 µM |
| CON=C1CCc2c(O)c(C(=O)N3Cc4ccccc4C3)cc(C(C)C)c21 | UMUC3 | ATP luminescence | 72 h | 78.2 µM |
| C[C@@H](Oc1cc(-c2cnn(C3CCNCC3)c2)cnc1N)c1c(Cl)ccc(F)c1Cl | RD |  | 72 h | 0.49 µM |
| COc1cc([C@@H]2c3cc4c(cc3[C@@H](O[C@@H]3O[C@@H]5CO[C@@H](C)O[C@H]5[C@H](O)[C@H]3O)[C@H]3COC(=O)[C@H]23)OCO4)cc(OC)c1O | Caco-2 | MTS | 48 h | 15.3 µM |
| Cc1nc(Nc2ncc(C(=O)Nc3c(C)cccc3Cl)s2)cc(N2CCN(CCO)CC2)n1 | F180 | MTT | 48 h | 32.2 µM |
| Cn1nnc2c(C(N)=O)ncn2c1=O | U-118-MG | MTT | 72 h | 944 µM |
| CC(C)c1cc(C(=O)N2Cc3ccccc3C2)c(O)c2c1C(=O)C(C(F)(F)F)C2 (stereo not drawn) | UMUC3 | ATP luminescence | 72 h | 59.6 µM |
| CS(=O)(=O)c1ccc(-n2cc(C=N/N=c3\[nH]c(-c4ccc(Br)cc4)cs3)c(-c3ccc([N+](=O)[O-])cc3)n2)cc1 | F180 | MTT | 48 h | 36.6 µM |
| C=C1Cc2c(O)c(C(=O)N3Cc4ccccc4C3)cc(C(C)C)c2C1=O | UMUC3 | ATP luminescence | 72 h | > 100 µM |
| COc1cc(/C=C/C(=O)/C=C/c2c(C)nn(-c3cccc([N+](=O)[O-])c3)c2Cl)cc(OC)c1OC | LLC-PK1 | MTT | 72 h | 5.93 µM |
| CC1Cc2c(O)c(C(=O)N3Cc4ccccc4C3)cc(C(C)C)c2C1=O (stereo not drawn) | UMUC3 | ATP luminescence | 72 h | 70.4 µM |
| CC1(C)CC[C@]2(C)CC[C@]3(C)C(=CC[C@@H]4[C@@]5(C)CC[C@H](O)C(C)(C)[C@@H]5CC[C@]43C)[C@@H]2C1 | RD | WST-1 | 48 h | 93.7 µM |
| CC(C)c1cc(C(=O)N2Cc3ccccc3C2)c(O)c2c1C(=O)C(C)(C)C2 | UMUC3 | ATP luminescence | 72 h | 51.9 µM |
| CNC(=O)c1cccc2cc(Oc3ccnc4cc(OCC5(N)CC5)c(OC)cc34)ccc12 | Swiss-3T3 | SRB |  | 0.064 µM |
| CC(C)c1cc(C(=O)N2Cc3ccccc3C2)c(O)c2c1C(=O)C(F)(F)C2 | UMUC3 | ATP luminescence | 72 h | > 100 µM |
| COc1cc(/C=C/C(=O)/C=C/c2cn(-c3ccccc3)nc2-c2ccccc2)cc(OC)c1O | LLC-PK1 | MTT | 72 h | 10.2 µM |
